Screening results as filed in PubChem BioAssay.
EBI2 block: EBI2 receptor antagonists, beta-arrestin recruitment, primary screen, cell-based, luminescence, 7a,25-OHC stimulation, uHTS; G-protein coupled receptor 183 (Homo sapiens), P32249; 7a,25-OHC stimulated; inhibition, % at 5 µM; 360,000 tested, 0.81% active; in the data active = inhibition above about 38%;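 also: enzyme fragment complementation signal reports receptor beta-arrestin coupling in cells; 0% = agonist plus DMSO wells and 100% = wells without agonist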
Myeloid diff MLP: induction of myeloid progenitor differentiation, primary screen, cell-based, flow cytometry, MLPCN library; ER-HoxA9 myeloid progenitors, lysozyme-GFP differentiation; calls only at 10 µM; 360,000 tested, 1% active;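 active = normalized GFP-positive differentiation at or above the plate's own cutoff, the solvent-only control mean plus 3 SD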;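 also: cells exposed to compound for four days before flow analysis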
MC4R ag barr: MC4R agonists recruiting beta-arrestin, primary screen, cell-based, luminescence, agonist arm of biased-ligand search | Melanocortin receptor 4 (Homo sapiens), P32245 | U2OS MC4R beta-arrestin complementation; percent of melanotan II response, DMSO zero | AID 540308, 2011 | 360,000 tested, 0.98% active | activation, % at 8.9 µM;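 active = activation above a per-plate cutoff, the mean activation of sample wells on that plate plus 3 SD, cut at about 8% in these data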
Target sequence (P32245 whole entry, looked up): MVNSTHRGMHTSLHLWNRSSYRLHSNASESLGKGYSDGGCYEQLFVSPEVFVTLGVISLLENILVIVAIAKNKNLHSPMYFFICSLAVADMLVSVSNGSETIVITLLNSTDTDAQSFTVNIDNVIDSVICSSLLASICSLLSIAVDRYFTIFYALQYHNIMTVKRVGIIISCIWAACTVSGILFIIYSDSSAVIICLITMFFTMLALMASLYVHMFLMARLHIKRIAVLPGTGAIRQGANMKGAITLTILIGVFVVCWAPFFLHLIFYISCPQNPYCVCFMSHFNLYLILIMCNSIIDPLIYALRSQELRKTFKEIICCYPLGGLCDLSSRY
Granule exo inh: LAMP-1 surface exposure blockers, TALL-104 cells – cell-based, flow cytometry, MLPCN library, primary screen. TALL-104 LAMP-1 surface exposure; cells stimulated with thapsigargin and PMA. 360,000 tested, 0.66% active. inhibition, % at 10 µM. AID 651702, 2012;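 active = inhibition above about 55%, limit read from the data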
MC4R antag cAMP: MC4R antagonists of cAMP signaling, primary screen, cell-based, TR-FRET, antagonist arm of biased-ligand search | inhibition, % at 6.5 µM | AID 540295, 2011 | 360,000 tested, 0.48% active | Melanocortin receptor 4 (Homo sapiens), P32245 | MC4R-expressing cells, MTII-stimulated cAMP, LANCE TR-FRET;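 active = inhibition above its plate's cutoff, the mean of tested wells on that plate plus 3 SD, cut at about 29% in these data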;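 also: 0% = Melanotan II alone and 100% = Melanotan II plus saturating MCL0020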
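material = U2OS cells stably expressing human melanocortin 4 receptor (MC4R) | also added = Melanotan II challenge | dosing = single nominal compound dose of 6.5 µM | detection = TR-FRET with Eu-cAMP and labeled anti-cAMP, 671 nm | replication = singlicate | timing = compound 30 min, challenge 1 h, detection 1 h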
MC4R barr ag: MC4R beta-arrestin agonists, retest, confirmation, cell-based, luminescence, U2OS; AID 602192, 2012; activation, % at 8.9 µM; U2OS MC4R beta-arrestin recruitment; scaled DMSO 0%, Melanotan II 100%; shares compounds with MC4R ag barr; 2,400 tested, 31% active;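 active = mean activation across replicates above the hit cutoff set in the earlier primary screen, cut at about 8% in these data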
MOR DOR agonist: agonists of MOR-DOR heterodimerization, counter-screen for MC4R biased agonist project, cell-based, luminescence | shares compounds with MC4R ag barr | U2OS PathHunter beta-arrestin, beta-gal luminescence; percent of deltorphin B response, DMSO zero | activation, % at 9.2 µM | 2,400 tested, 5.8% active | AID 602194, 2012;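 active = mean activation across replicates exceeds the hit threshold derived in the earlier primary screen, cut at about 18% in these data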;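 also: 100% = deltorphin B at 0.9 µM final and 0% = DMSO alone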
Myeloid diff: inducers of myeloid progenitor differentiation, confirmation, cell-based, GFP/Mac1 flow cytometry, cherry pick 01. 2,300 tested, 2% active. ER-HoxA9 myeloid progenitors, GFP/Mac1 double-positive flow. calls only. shares compounds with Myeloid diff MLP;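 active = share of green or green-and-red cells above 9 and 9% in run 1 or 4 and 3% in run 2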
GFP autofluor: counter-screen for myeloid differentiation promoters: compound fluorescence. shares compounds with Myeloid diff MLP. ER-HoxA9 myeloid progenitors, no estrogen, GFP autofluorescence flow cytometry; vehicle wells 0%, positive control 100%. fluorescence response, % (concentration not given with the values). 2,300 tested, 7.4% active. AID 651707;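 active = over 5% cells positive for green fluorescent reporter, or over 2% positive for both it and APC stain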;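 also: range taken on the double positive population between DMSO and positive control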
Exocytosis CP01: inhibitors of lytic granule exocytosis, confirmation, TALL-104 cells, flow cytometry, Cherry Pick01. inhibition, % at 10 µM. shares compounds with Granule exo inh. AID 651954, 2012. LAMP-1 externalization; stimulated with PMA plus thapsigargin. 1,500 tested, 11% active; in the data active = inhibition above about 60%;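 also: 0% = stimulated vehicle wells and 100% = unstimulated wells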
The depositor's hits bear a star; i = inactive; . = no result given; + = active, no number. An excerpt weighted towards active compounds, which were near 3.7% of everything screened.

SMILES	EBI2 block	Myeloid diff MLP	MC4R ag barr	Granule exo inh	MC4R antag cAMP	Myeloid diff	GFP autofluor	others
COc1ccc([C@H]2C[C@@H](O)[C@H](n3cc(-c4ccc(F)cc4)nn3)CN2CC2CCCCC2)cc1	32	i	14*	1	18	i	0	MC4R barr ag=1;MOR DOR agonist=4
Cc1cc2nc(-c3ccc(C#N)cc3)c(Cc3ccsc3)n2c(C)c1Br	10	i	.	-6	.	.	.
CCCn1c(N2CCN(C(=O)/C=C/C(=O)O)CC2)nc2ccccc21	-7	i	1	-5	10	.	.
Cc1ccc2cc(C#N)c(N3CCCN(C(=O)C4CCCO4)CC3)nc2c1C (centres undefined)	0	i	0	1	-2	i	1
OC1(c2cccc(C(F)(F)F)c2)CCN(c2ncnc3c2[nH]c2ccc(F)cc23)CC1	29	i	9.8*	96*	21	.	.	MC4R barr ag=1;MOR DOR agonist=6;Exocytosis CP01=68*
COc1ccc(/C=C/C(=O)c2ccccn2)cc1	-5	i	-3	0	6	.	.
O=C(c1cc2c(s1)-c1ccccc1OC2)N1CCCC1	2	i	1	13	2	i	0
CC(=O)OC1CC(C)N(C(=O)c2ccccc2)c2ccc(C)cc21 (centres undefined)	-10	i	0	-3	-5	.	.
NNC(=O)c1ccc(CSc2nc3ccccc3[nH]2)cc1	-14	i	1	8	-9	i	0
O=C(NCCCN1CCOCC1)/C(=C/c1ccco1)NC(=O)c1ccccc1	8	i	1	1	13	.	.
NNC(=O)c1ccc(COc2ccc(Br)cc2)o1	16	i	1	28	1	i	0
Cc1ccc(-c2nnc(-c3ccc(NC(=O)Cc4cccs4)cc3)o2)cc1	36	+	36*	-3	-2	i	0	MC4R barr ag=22*;MOR DOR agonist=5
c1ccc(COc2ccc(-c3cc4nc(NCCCn5ccnc5)ccn4n3)cc2)cc1	19	i	-4	72*	22	i	0	Exocytosis CP01=99*
Cc1cc(N2CCN(c3nc(-c4ccc([N+](=O)[O-])cc4)cs3)CC2)c2ccccc2n1	36	i	19*	66*	12	.	.	MC4R barr ag=11*;MOR DOR agonist=7;Exocytosis CP01=79*
CC1CCCC(C)N1C(=O)COC(=O)c1ccc(F)c(S(=O)(=O)N2CCOCC2)c1 (centres undefined)	-5	i	-6	1	8	.	.
CCCCn1c(N)c(N(CC(C)C)C(=O)c2cc(=O)[nH]c3ccccc23)c(=O)[nH]c1=O	3	i	4	4	-1	.	.
O=C(Nc1ccccc1N1CCOCC1)c1cccc2c(Br)cccc12	5	+	2	0	9	i	0
COC(=O)C1CC2=C(CCCC2=O)N(c2ccccc2)C1=O (centres undefined)	-7	i	0	0	2	.	.
COc1ccc(/C=N/Nc2c(Cl)cc(Cl)cc2Cl)cc1CN1CCOCC1	-10	i	1	7	-1	i	1
CCOC(=O)C1(CCOc2ccccc2)CCN(Cc2cccc(OC)c2)CC1	4	+	3	86*	13	i	0	Exocytosis CP01=-6
O=C(CCCCCN1C(=O)c2cccc([N+](=O)[O-])c2C1=O)Nc1ccccc1F	-2	i	0	0	10	.	.
C=CCNC(=O)COc1ccc(N(C)S(=O)(=O)c2ccc(NC(C)=O)cc2)cc1	-3	i	0	2	2	i	0
CCOC(=O)C1CCN(Cc2ccc(OC)c(C)c2OC)CC1	3	i	0	-5	-4	.	.
CCN(CC)c1ccc(C=C(c2nnnn2-c2ccc(C)cc2)c2nnnn2-c2ccc(C)cc2)cc1	6	i	-1	0	-7	i	2
O=C(NC1CCCCC1)c1cccc2c1C(=O)c1ccc(N3CCC(Cc4ccccc4)CC3)cc1S2(=O)=O	-11	+	1	-5	10	i	1
SMILES	EBI2 block	Myeloid diff MLP	MC4R ag barr	Granule exo inh	MC4R antag cAMP	Myeloid diff	GFP autofluor	others
COCCNC(=S)Nc1ccc2[nH]c(=O)[nH]c2c1	-4	i	-2	2	-4	.	.
Cc1ccn2cc(C34CC5CC(CC(C5)C3)C4)nc2c1	21	i	0	0	5	.	.
O=C(NC1CCCCCCC1)c1ccc2c(c1)OCO2	-2	i	-1	-4	0	.	.
COc1ccc(C(=O)Nc2ccc(C(=O)N3CCC(C)CC3)cc2)cc1OC	-11	i	0	6	5	.	.
COC(=O)c1c(NC(=O)CSc2nnnn2-c2ccccc2)sc2c1CCC(C(C)(C)C)C2 (centres undefined)	15	i	-1	-3	10	i	0
O=C1CC2(CCOCC2)Oc2ccc3ccccc3c21	-3	i	0	5	8	.	.
CC(=O)Nc1sc2c(c1C(c1ccc(Cl)cc1)N1CCOCC1)CCCC2 (centres undefined)	6	i	0	2	18	.	.
CCCCn1c(SCC(=O)NCc2ccc(OC)c(C(=O)O)c2)nc2cc(S(N)(=O)=O)ccc21	1	i	-3	-16	8	.	.
CC(C(=O)N1CCc2ccccc21)N1CCN(c2cccc(C(F)(F)F)c2)CC1 (centres undefined)	2	+	0	61*	3	i	0	Exocytosis CP01=-13
